Laboratory results: ChEMBL document CHEMBL1151207, “Enniatins of Fusarium sp. strain F31 and their inhibition of Botrytis cinerea spore germination” (2004)
Converted amounts (≈) assume the structure as drawn.

Assays:
Botrytis cinerea [1] = assay: Antifungal activity against Botrytis cinerea 98G1 spore germination after 24 hrs at 20 degC in darkness by microtiter plate method; format: functional; details: 98G1, 24 h
In short: (§1)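 B. cinerea 98G1 conidia (tomato leaf agar, near-UV induced sporulation, mesh-filtered) suspended at 10⁶ spores/mL in liquid Hagem, 100 μL per well over dried isolated enniatins or commercial enniatin mixture at 10, 25, 50, 75, 100 μg/mL. A620 read at inoculation and after 24 h at 20 ± 1 °C in darkness, plus stereomicroscope 4-rank scale; duplicate wells.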

Botrytis cinerea [2] = assay: Antifungal activity against Botrytis cinerea 98G1 assessed as drug level required for detectable inhibition of fungal growth after 24 hrs at 20 degC in darkness by microtiter plate method; format: functional; in short: as §1

Row | SMILES | MIC (Botrytis cinerea [1]) | Activity (Botrytis cinerea [2])
1 | CC[C@H](C)[C@H]1C(=O)O[C@H](C(C)C)C(=O)N(C)[C@@H](C(C)C)C(=O)O[C@H](C(C)C)C(=O)N(C)[C@@H](C(C)C)C(=O)O[C@H](C(C)C)C(=O)N1C [ENNIATIN B1] | 75 µg/mL (≈ 115 µM) | 25 µg/mL
2 | CC(C)[C@@H]1NC(=O)[C@@H](C(C)C)OC(=O)[C@H](C(C)C)N(C)C(=O)[C@@H](C(C)C)OC(=O)[C@H](C(C)C)N(C)C(=O)[C@@H](C(C)C)OC1=O [ENNIATIN B2] | > 100 µg/mL | >100 µg/mL
3 | CC(C)C[C@H]1C(=O)O[C@H](C(C)C)C(=O)N(C)[C@@H](C(C)C)C(=O)O[C@H](C(C)C)C(=O)N(C)[C@@H](C(C)C)C(=O)O[C@H](C(C)C)C(=O)N1C [ENNIATIN B4] | > 100 µg/mL | 50 µg/mL
4 | CC(C)[C@H]1C(=O)O[C@H](C(C)C)C(=O)N(C)[C@@H](C(C)C)C(=O)O[C@H](C(C)C)C(=O)N(C)[C@@H](C(C)C)C(=O)O[C@H](C(C)C)C(=O)N1C [ENNIATIN B] | > 100 µg/mL | 100 µg/mL
5 | CC(C)[C@H]1C(=O)O[C@H](C(C)C)C(=O)N(C)[C@@H](C)C(=O)O[C@H](C(C)C)C(=O)N(C)[C@@H](C(C)C)C(=O)O[C@H](C(C)C)C(=O)N1C [ENNIATIN J1] | > 100 µg/mL | >100 µg/mL
6 | CC[C@H]1C(=O)O[C@H](C(C)C)C(=O)N(C)[C@@H](C(C)C)C(=O)O[C@H](C(C)C)C(=O)N(C)[C@@H](C(C)C)C(=O)O[C@H](C(C)C)C(=O)N1C [ENNIATIN K1] | > 100 µg/mL | 100 µg/mL
